From ChEMBL document CHEMBL3804800, “(E)-3-Heteroarylidenechroman-4-ones as potent and selective monoamine oxidase-B inhibitors” (Eur J Med Chem, 2016)
pIC50: −log10 of the molar value.

What was measured:
[1] = molecular target: T1, Amine oxidase [flavin-containing] B (Homo sapiens, UniProt P27338); assay: biochemical; assay type: cell-based, BTI-TN-5B1-4
T1 sequence (P27338 whole entry): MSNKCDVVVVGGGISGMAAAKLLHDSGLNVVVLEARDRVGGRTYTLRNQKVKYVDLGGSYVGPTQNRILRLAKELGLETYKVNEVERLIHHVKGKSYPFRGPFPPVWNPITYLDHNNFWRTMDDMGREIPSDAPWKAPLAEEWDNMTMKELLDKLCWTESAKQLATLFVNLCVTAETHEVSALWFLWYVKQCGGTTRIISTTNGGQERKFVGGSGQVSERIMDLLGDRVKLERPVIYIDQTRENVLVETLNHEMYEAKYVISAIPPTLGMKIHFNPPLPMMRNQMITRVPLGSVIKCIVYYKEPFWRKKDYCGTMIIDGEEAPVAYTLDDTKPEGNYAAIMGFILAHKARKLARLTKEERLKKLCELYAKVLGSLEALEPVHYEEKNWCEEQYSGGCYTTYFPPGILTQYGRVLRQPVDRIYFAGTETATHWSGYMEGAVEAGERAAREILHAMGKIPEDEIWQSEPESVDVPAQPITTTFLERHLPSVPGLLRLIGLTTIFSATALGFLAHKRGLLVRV

[2] = molecular target: T2, Amine oxidase [flavin-containing] A (Homo sapiens, UniProt P21397); assay: Inhibition of human recombinant microsomal MAO-A expressed in baculovirus infected BTI-TN-5B1-4 cells using p-tyramine as substrate assessed as reduction in H2O2 production at 100 uM preincubated for 15 mins followed by substrate addition measured for 15 mins Amplex red dye based fluorimetric method relative to control; settings: for inhibition (INH): human, bti-tn-5b1-4, 0.25 h, 100 µM; for inhibition at 100 µM: BTI-TN-5B1-4, human, 0.25 h
T2 sequence (P21397 whole entry): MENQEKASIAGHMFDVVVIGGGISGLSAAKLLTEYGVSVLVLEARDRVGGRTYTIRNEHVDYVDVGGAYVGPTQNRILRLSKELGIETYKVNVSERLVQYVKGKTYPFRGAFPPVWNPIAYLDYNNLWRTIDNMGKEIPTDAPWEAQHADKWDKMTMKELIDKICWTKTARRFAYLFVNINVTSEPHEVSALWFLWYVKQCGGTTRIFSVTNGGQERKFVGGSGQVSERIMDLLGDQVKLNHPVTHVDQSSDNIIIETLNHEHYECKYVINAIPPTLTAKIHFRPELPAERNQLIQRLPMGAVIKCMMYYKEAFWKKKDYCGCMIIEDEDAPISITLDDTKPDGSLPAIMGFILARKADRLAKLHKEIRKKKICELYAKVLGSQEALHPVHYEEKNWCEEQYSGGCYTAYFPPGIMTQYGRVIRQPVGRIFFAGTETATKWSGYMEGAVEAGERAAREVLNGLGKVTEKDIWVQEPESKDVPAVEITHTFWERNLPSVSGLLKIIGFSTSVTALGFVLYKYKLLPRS
Outline: (§1)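 Microsomal hMAO-A or hMAO-B from baculovirus-infected BTI-TN-5B1-4 insect cells. Activity read as H2O2 formed from p-tyramine, detected by Amplex Red resorufin fluorescence. Test compounds were checked for direct reaction with Amplex Red. Highest concentration tested was 100 μM for some compounds and 1 mM for others. Mean ± S.E.M. from five experiments.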

[3] = Selectivity index, ratio of IC50 for human recombinant microsomal MAO-A expressed in baculovirus infected BTI-TN-5B1-4 cells to IC50 for human recombinant microsomal MAO-B expressed in baculovirus infected BTI-TN-5B1-4 cells
[4] = molecular target: T1, Amine oxidase [flavin-containing] B; assay: Inhibition of human recombinant microsomal MAO-B expressed in baculovirus infected BTI-TN-5B1-4 cells using p-tyramine as substrate assessed as reduction in H2O2 production at 1 mM preincubated for 15 mins followed by substrate addition measured for 15 mins Amplex red dye based fluorimetric method; settings: bti-tn-5b1-4, 0.25 h, 1000 µM
Outline: as §1

[5] = molecular target: T1, Amine oxidase [flavin-containing] B; assay: Reversible inhibition of human recombinant microsomal MAO-B expressed in baculovirus infected BTI-TN-5B1-4 cells at 10 times IC50 using p-tyramine as substrate assessed as reduction in H2O2 production preincubated for 30 mins followed by substrate addition for 15 mins followed by compound dilution by Amplex red dye based fluorimetric method; settings: bti-tn-5b1-4, 0.25 h
Outline: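 Dilution method. […] The mixture was then diluted 100-fold into buffer containing Amplex Red, horseradish peroxidase and p-tyramine, and the reaction was monitored for 15 min. Slope was compared with a control preincubated and diluted without inhibitor.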

SMILES | pIC50 [1] | inhibition (INH) [2] | Ratio IC50 [3] | inhibition at 100 µM [2] | inhibition (INH) [4] | inhibition (INH) [5]
CN(C)c1ccc(/C=C2\COc3ccccc3C2=O)cn1 | 6.67 | Not Active | > 469 | – | – | –
O=C1/C(=C/c2c[nH]cn2)COc2cc(Cl)cc(Cl)c21 | 4.99 | – | 9.8 | 40% | – | –
O=C1/C(=C/c2ccsc2)COc2ccccc21 | 5.76 | – | 58 | 40% | – | –
O=C1Nc2ccccc2C1=O [ISATIN] | – | Not Active | – | – | – | –
O=C1/C(=C/c2ccco2)COc2ccccc21 | 5.42 | – | 27 | 40% | – | –
O=C1/C(=C/c2ccncc2)COc2ccccc21 | 4.91 | Not Active | > 8 | – | – | –
Nc1ccc(/C=C2\COc3ccccc3C2=O)cn1 | 5.62 | Not Active | > 42 | – | – | –
O=C(NCCN1CCOCC1)c1ccc(Cl)cc1 [MOCLOBEMIDE] | – | – | – | – | Not Active | –
O=C1/C(=C/c2cccs2)COc2ccccc21 | 5.95 | – | 88 | 40% | – | –
O=C1/C(=C/c2c[nH]c3ccccc23)COc2ccccc21 | 6.74 | – | 551 | 40% | – | –
Nc1ncc(/C=C2\COc3ccccc3C2=O)cn1 | 4.74 | Not Active | > 5.5 | – | – | –
O=C1/C(=C/c2c[nH]cn2)COc2ccccc21 | 4.69 | – | 5 | 40% | – | –
O=C1/C(=C/c2ccc[nH]2)COc2ccccc21 | 4.86 | – | 7.3 | 40% | – | –
COc1ccc2c(c1)OC/C(=C\c1cnc(N(C)C)nc1)C2=O | 4.98 | Not Active | > 9.6 | – | – | –
COc1ccc2c(c1)OC/C(=C\c1c[nH]cn1)C2=O | 4.97 | – | 9.4 | 40% | – | –
CN(C)c1ccc(/C=C2\COc3cc(Cl)cc(Cl)c3C2=O)cn1 | 4.98 | – | 9.5 | 40% | – | –
O=C1/C(=C/c2ccccn2)COc2ccccc21 | 5.53 | Not Active | > 34 | – | – | –
CN(C)c1ncc(/C=C2\COc3cc(Cl)cc(Cl)c3C2=O)cn1 | 7.98 | Not Active | > 9450 | – | – | Active
O=C1/C(=C/c2cccnc2)COc2ccccc21 | 5.08 | Not Active | > 12 | – | – | –
CN(C)c1ncc(/C=C2\COc3ccccc3C2=O)cn1 | 6.62 | Not Active | > 415 | – | – | –
